DNMT1 inh – inhibitors of human DNMT1 | P26358 | DNMT1 molecular beacon, Hinp1I cleavage, fluorescence | inhibition (reported as % activation of signal), % at 10 µM | actives 0.83% (n = 360,000) | AID 588458; in the data active means inhibition above about 50%
STEP inh – STEP (human) phosphatase inhibition; P54829; recombinant STEP, OMFP fluorogenic substrate, fluorescence; inhibition, % at 20 µM; actives 0.25% (n = 360,000); AID 588621;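 active means inhibition at 20 µM, scaled per plate between control wells, above about 37%, limit read from the data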;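 further: 0% = DMSO with enzyme and substrate and 100% = substrate only without enzyme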
Target sequence (P54829 whole entry, looked up): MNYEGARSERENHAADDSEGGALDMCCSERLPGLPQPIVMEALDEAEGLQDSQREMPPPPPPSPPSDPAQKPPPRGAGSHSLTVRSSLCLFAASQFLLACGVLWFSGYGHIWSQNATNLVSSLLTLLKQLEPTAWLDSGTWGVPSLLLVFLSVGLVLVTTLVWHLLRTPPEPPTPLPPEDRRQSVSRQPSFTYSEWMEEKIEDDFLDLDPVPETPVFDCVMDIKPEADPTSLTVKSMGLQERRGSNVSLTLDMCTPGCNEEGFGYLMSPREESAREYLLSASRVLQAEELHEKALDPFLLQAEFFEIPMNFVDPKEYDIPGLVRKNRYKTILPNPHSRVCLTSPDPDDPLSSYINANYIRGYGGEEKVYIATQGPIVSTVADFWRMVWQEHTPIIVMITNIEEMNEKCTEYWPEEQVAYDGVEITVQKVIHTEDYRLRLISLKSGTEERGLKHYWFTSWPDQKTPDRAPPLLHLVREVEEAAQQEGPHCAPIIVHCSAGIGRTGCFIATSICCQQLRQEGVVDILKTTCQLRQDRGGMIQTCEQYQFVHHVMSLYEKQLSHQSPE
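Material: STEP (striatal-enriched tyrosine phosphatase) enzyme, cell-free | Medium: 50 mM Bis-Tris pH 6.0 with 2.5 mM DTT and 0.005% Tween 20 | Read-out: Percent inhibition scaled to no-enzyme and uninhibited-enzyme controls, plate-pattern corrected | Signal: Fluorescence read at 480 nm ex / 540 nm em | Times: 20 min reaction, room temperature, in the dark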
SUMO1-SIM PPI – SUMO1-SIM interaction modulation; P63165; actives 0.33% (n = 360,000); inhibition, % at 20 µM; AID 602429; SUMO1 binding to a labelled peptide, TR-FRET, 1 h; in the data active means inhibition above about 37%
Target sequence (P63165 whole entry, looked up): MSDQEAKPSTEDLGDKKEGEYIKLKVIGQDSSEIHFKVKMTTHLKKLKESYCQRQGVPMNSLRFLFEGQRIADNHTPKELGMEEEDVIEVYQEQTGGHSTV
LMPTP inh – LMPTP (human) inhibition; P24666; inhibition, % at 20 µM; recombinant LMPTP-A, OMFP fluorogenic substrate, fluorescence intensity; actives 0.22% (n = 360,000);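 active means compounds that cut the enzyme signal by at least half of the control window in the single-dose screen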;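 further: plate controls were DMSO wells with enzyme plus substrate for no effect and substrate without enzyme for full effect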
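test system = LMPTP-A | amount = 0.625 nM LMPTP-A final | reagent = fluorogenic phosphatase substrate OMFP at 400 µM final | incubation = 50 min at room temperature | benchmarks = no-enzyme low control, uninhibited high control | medium = Bis-Tris pH 6.0, DTT, detergent | signal = fluorescence intensity of OMFP turnover product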
Scp1 inh – inhibitors of human Scp-1 phosphatase; Recombinant Scp1, phosphopeptide, malachite green phosphate absorbance; inhibition, % at 20 µM; actives 0.88% (n = 340,000);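 active means inhibition above about 50% at 20 µM, limit read from the data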;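 further: plate controls were DMSO wells with enzyme for no effect and wells lacking enzyme for full effect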
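Test system: SCP-1 catalytic domain; Buffer or medium: Acidic Tris acetate buffer with magnesium and detergent; Also added: Phosphorylated 17-residue peptide substrate; Compound: single 20 µM dose, 1% DMSO; Schedule: enzyme reaction 45 min at room temperature, colour 5 min, stabilisation 30 min; Signal: Phosphate-binding colour reagent, absorbance read at 630 nm.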
DNMT1 confirm – DNMT1 inhibition confirmation, single concentration; AID 602385; actives 8% (n = 2,300); inhibition, % at 10 µM; shares compounds with DNMT1 inh; DNMT1 molecular beacon HinP1I cleavage, fluorescence;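 active means average inhibition of at least 30% in the single-concentration confirmation test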
Beacon interf – counter-screen for DNMT1 inhibitors: spectral interference; shares compounds with DNMT1 inh; DNMT1 molecular beacon spectral interference counterscreen, fluorescence 485/520; activation (fluorescence interference), % at 10 µM; actives 1% (n = 2,300);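 active means activation of at least 30% at 10 µM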;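 further: DNMT1 catalytic domain with a HinP1I cleavage step and a FAM/dabcyl DNA beacon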
STEP conf – STEP (human) phosphatase inhibition, single concentration confirmation | shares compounds with STEP inh | recombinant STEP, OMFP fluorogenic substrate, fluorescence | inhibition, % at 20 µM | actives 32% (n = 520) | AID 623866; call rule not given here;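 further: 0% = enzyme with substrate plus DMSO and 100% = substrate without enzyme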
* hit, by the source's call; x = no result shown. The list is not random: actives were taken first. Their share in the collection is about 1.8%.

SMILES	DNMT1 inh	STEP inh	SUMO1-SIM PPI	LMPTP inh	Scp1 inh	DNMT1 confirm	Beacon interf	STEP conf
Cc1ccc(C)c(NC(=O)CCC(=O)N/N=C/c2cc([N+](=O)[O-])ccc2O)c1	3	-1	-14	1	40	x	x	x
COc1ccc(-c2ccc(NC(=O)c3ccc(Br)o3)cc2)nn1	56*	42*	9	54*	50	5	4	33*
NC(=O)c1ccc(NC(=O)COc2ccc(-n3cnnn3)cc2)cc1	-2	-2	7	2	22	x	x	x
CCC(C(=O)NC1CCCC1)n1c(-c2cc3ccccc3[nH]2)nc2ccccc21 (configuration not stated)	x	x	-9	1	x	x	x	x
O=C(N/N=C/c1ccc(Br)s1)c1ccc([N+](=O)[O-])cc1	79*	69*	-4	80*	-5	-1	-2	-8
Cc1ccc(S(=O)(=O)c2c(N)n(CCCO)c3nc4ccccc4nc23)cc1	70*	-4	45*	4	0	3	5	x
CCc1ccc(NC(=S)N2CCN(c3cccc(OC)c3)CC2)cc1	4	-5	1	1	-1	x	x	x
COc1cccc(N=Nc2c(=O)[nH]n3c(=O)c4c([nH]c23)CCC4)c1	60*	4	-10	13	23	-1	-5	x
CCCCn1c(N)c(N(CCC(C)C)C(=O)c2ccc(-c3ccc([N+](=O)[O-])cc3)o2)c(=O)[nH]c1=O	84*	2	-9	-4	-7	0	7	x
Cc1sc2nc3c(SC(C)C(=O)O)cc(C(=O)c4ccccc4O)cn3c(=O)c2c1C (configuration not stated)	-5	8	18	2	-9	x	x	x
Cc1ccccc1OCC(=O)NCCCNC(=O)c1ccncc1	78*	-1	-2	0	-1	1	4	x
O=C(CCN1CCCCC1)c1ccccc1	6	-2	0	-1	-6	x	x	x
O=C(Cn1c2ccccc2c(=O)c2ccccc21)N/N=C/c1cc([N+](=O)[O-])ccc1N1CCCCCC1	72*	89*	-7	66*	87*	4	5	12
CCOc1ccccc1C(=O)Nc1ccc(S(=O)(=O)Nc2nccc(C)n2)cc1	-1	-2	8	-2	-6	x	x	x
Cc1ccc2nc(NC(=O)c3ccc(S(=O)(=O)N4CCCc5ccccc54)cc3)sc2c1	95*	121*	1	1	-6	3	4	-5
COc1cccc(C(=O)N/N=C(\C)c2ccc(NC(=O)Cc3ccccc3)cc2)c1OC	2	-2	-2	-2	-8	x	x	x
Cc1ccc(NC(=O)c2ccc3nc(N4CCOCC4)sc3c2)c(Cl)c1	53*	84*	5	0	-10	-2	-4	54*
C[C@H]1CN=C(N(C)C)N1CCc1ccc(F)cc1	1	1	2	0	-6	x	x	x
Nc1nc(-c2cc(O)ccc2[N+](=O)[O-])cc(-c2ccccc2)c1[N+](=O)[O-]	60*	3	50*	41	18	5	-6	x
c1ccc(OCc2nnc3n2N=C(c2ccccc2)CS3)cc1	-2	70*	-5	1	-5	x	x	0
CCN1CCN(CCCN(Cc2ccco2)C(=S)Nc2cc(Cl)ccc2C)CC1	0	41*	0	-3	-5	x	x	12
CCn1nnnc1NCc1ccc(N2CCCC2)cc1	82*	4	0	60*	-2	4	3	x
O=C(COc1cc(O)c2c(=O)cc(-c3ccccc3)oc2c1)c1ccc(F)cc1	54*	5	-6	1	9	2	-7	x
CC(C)(C)c1ccc(/C=N/NC(=O)C2CCCC2)cc1	77*	-2	-7	2	-2	1	2	x
COc1ccc2[nH]cc(CCNC(=O)c3ccccc3Cl)c2c1	-29	46*	2	-1	-6	x	x	12
SMILES	DNMT1 inh	STEP inh	SUMO1-SIM PPI	LMPTP inh	Scp1 inh	DNMT1 confirm	Beacon interf	STEP conf
C/C=C/C=C/C(=O)N1CC2(CC(c3cccc(NC(=O)CCCCC)c3)=NO2)C[C@H]1C(N)=O (some centres not stated)	66*	-2	2	0	3	5	1	x
N#CCCCc1cn(-c2nc3ccccc3s2)nn1	x	x	-2	-1	x	x	x	x
C=CCn1c(SCC(=O)Nc2ccc3c(c2)OCO3)nnc1-c1ccccc1	52*	1	-2	3	5	1	6	x
Cc1ccc2nc(SCC(=O)Nc3ccc(C)c(Cl)c3)nc(=O)n2c1	1	2	-2	0	-4	x	x	x
COc1ccc(NC(=O)N2CCCC2C(=O)NCCc2ccccc2)cc1 (configuration not stated)	-41	-3	1	2	-1	x	x	x
O=c1c2cc(C(F)(F)F)ccc2sn1-c1ccccc1	0	-4	3	-2	x	x	x	x
Cc1ccc(CSc2nnc(SCC(=O)N/N=C/c3ccccc3OCC(=O)O)s2)cc1	3	2	-1	1	22	x	x	x
O=C(O)c1cccc2c1C(=O)c1cc([N+](=O)[O-])cc([N+](=O)[O-])c1-2	11	-2	0	1	x	x	x	x
Cc1ccnc(NC(c2ccccc2)c2ccc3cccnc3c2O)c1 (configuration not stated)	-10	3	-11	3	-15	x	x	x
COc1ccc(C(=O)N/N=C/c2ccc(OC)c(COc3ccccc3)c2)cc1	-4	2	-4	0	0	x	x	x
Cn1nnc(NCc2cc(Br)ccc2OCc2ccccc2F)n1	77*	66*	1	-1	-6	0	5	24
O=C(COC(=O)CNC(=O)c1cccc(OC(F)F)c1)NCc1ccc2c(c1)OCO2	-1	-3	-3	-1	-6	x	x	x
C/C(CC(C)C)=N\NS(=O)(=O)c1ccc(C)c([N+](=O)[O-])c1	86*	90*	-6	-1	1	1	10	-4
O=C(O)c1cccc(NC(=S)NC(NC(=O)c2cccc([N+](=O)[O-])c2)C(Cl)(Cl)Cl)c1 (configuration not stated)	-2	63*	98*	-1	-8	x	x	8
COC(=O)C1(C(=O)OC)c2ccccc2N(S(=O)(=O)c2ccc(C)cc2)C1CC(=O)c1ccccc1 (configuration not stated)	x	x	5	1	x	x	x	x

Assay outcomes from PubChem.
